Measured values published in ChEMBL document CHEMBL4513216, “Probing the Open Global Health Chemical Diversity Library for Multistage-Active Starting Points for Next-Generation Antimalarials” (ACS Infect Dis, 2020).

Experiment: Toxicity liver stage against HepG2, at 10uM
Format: cell-based
Parameters: test concentration 10 uM, cell line HepG2-A16-CD81EGFP
Conditions: human, HepG2-A16-CD81EGFP cells; read-out: INHIBITION
In short: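 Uninfected HepG2-A16-CD81EGFP cells, 3 × 10^3 per well, 1536-well, plated on prespotted compound at 10 μM final, parasite-free screening media added to match infected plates; puromycin 10 μM positive, DMSO 0.5% negative; run in parallel with 48 h PbLuc assay at 37 °C, 5% CO2; viability by CellTiter-Glo luminescence, normalized to controls.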

SMILES | cytotoxicity at 10 µM
Cc1cc(C)nc(-n2nc(C)c3c2NC(=O)CSC3c2cnn(C)c2)n1 (centres undefined) | -36.5%
Cc1cc(C(=O)N2CCN(c3nc4c(C(C)C)cccc4s3)CC2)no1 | 16.7%
CCOc1ccccc1C(=O)NCCC(O)c1ccoc1 (centres undefined) | -16.4%
CC(=O)N1CC2(CCN(C(=O)C3CC3)CC2)c2cc(C)ccc21 | 9.94%
O=C1CSC(c2ccc(O)cc2)c2sccc2N1 (centres undefined) | 5.31%
O=c1[nH]c2nc(NCC3CCCO3)ncc2c(=O)n1-c1ccc(F)cc1 (centres undefined) | -5.89%
CNC(=O)c1sccc1N(C)S(=O)(=O)c1ccc(Cl)cc1 | 14.7%
COc1ccc(-c2nc(C)cc(SCC(N)=O)n2)cc1 | 5.64%
Cc1ccc(C(=O)Cc2c(Cl)nc3n(C)c(=O)n(C)c(=O)n23)cc1 | -3.96%
CCN(CC)c1nc(Nc2cccc(C(C)O)c2)nc2ccccc12 (centres undefined) | 37.6%
CCCNc1cc(-c2c[nH]nc2C2CCN(C(=O)C3CCC3)C2)ccn1 (centres undefined) | 82%
CN(C)c1cc(C2CCCN(S(=O)(=O)c3cn[nH]c3)C2)ccn1 (centres undefined) | -0.24%
Cc1ccsc1CN1CCc2c(nc(N3CCCCC3C)[nH]c2=O)C1 (centres undefined) | -3.42%
Cn1cc(C(=O)N2CCCC(Cc3cccc4ncccc34)C2)cn1 (centres undefined) | 4.88%
CCNC(=O)Nc1ccc(N2CCC(OC)CC2)c(C(F)(F)F)c1 | 20.4%
CCc1cc(N2CCC(Nc3ccc(Cl)cn3)CC2)ncn1 | 49.1%
COc1ccc2c(c1)CCCN2C(=O)c1cccc(N(C)C)c1 | 62.8%
CCSc1cccc(NCc2cccnc2)c1 | 0.14%
COc1c(C2CCCN2CC(=O)N(C)Cc2ccco2)c(C)nn1C (centres undefined) | -3.13%
CNC(=O)c1cccnc1NCc1ccc(Cn2ccnc2)cc1 | 90.3%
CC(C)c1ccc(OCCNC(=O)c2ccoc2)cc1 | -1.92%
Cc1ncsc1C(=O)OCC1CCN(c2ccccc2)C1 (centres undefined) | 27.5%

SMILES | cytotoxicity at 10 µM
Cc1ccc(NCc2ccc(C#N)cc2)c(CN(C)C)c1 | -3.07%
Fc1cc(CN2CCOC3(CCOCC3)C2)ccc1OC(F)F | -11.9%
O=C(NC1CC1)C1CCN(c2cccc(C(F)(F)F)n2)CC1 | 5.17%
CC1CCN(C(=O)C2CCCN(C(=O)Nc3ccccn3)C2)CC1 (centres undefined) | -2.98%
COCc1nc2cc(NCc3ccc(CO)o3)ccc2o1 | -16.2%
Cc1cc(S(=O)(=O)N2CCCN3CCCC3C2)ccc1F (centres undefined) | 17%
CCCNC(=O)CNc1ccc2c(c1)N(C(=O)OC(C)(C)C)CCC2 | 13%
CC(C)CN1CCC(NC(=O)c2ccc(Cl)cc2Cl)CC1 | -8.33%
CCC(CNC(=O)NC1CCN(C)CC1)Oc1ccccc1Cl (centres undefined) | 5.47%
COCC1CN(c2ccc3c(Cl)ccnc3c2F)CCO1 (centres undefined) | 25%
Cc1cc(S(=O)(=O)Nc2onc(C)c2C)sc1C | 5.54%
CN(Cc1ccccn1)C(CO)c1cccc(Br)c1 (centres undefined) | -6.12%
O=C(Cn1cnc2ccccc2c1=O)Nc1cc(C2CC2)n[nH]1 | 49.4%
O=C(CCCn1ccnc1)NC1CCCN(c2ccccc2Cl)C1 (centres undefined) | 4.86%
N#Cc1ccc(CN(CC(N)=O)C2CCCC2)c(Br)c1 | 30.1%
Cc1nc(CN2CCCC(Nc3ncnc4ccccc34)C2)no1 (centres undefined) | 50%
CN(Cc1ccc(Cl)s1)C(=O)CN(C)C1CCCc2ccccc21 (centres undefined) | 21.4%
Cc1ccc(C)c(OCC(O)CN(C)CC(=O)Nc2cc(C)on2)c1 (centres undefined) | -14.4%
Cc1nc(C(=O)NC2CCN(CCOc3ccc(Br)cc3)CC2)cs1 | 13%
N#Cc1c(Cl)nsc1NCC1(c2ccccc2)CCC1 | 26.7%
COc1ccc(-c2nc(CN3CC(n4cc(C)cn4)C3)no2)cc1 | -14.9%
COCC1CN(c2ncccn2)Cc2cnn(CC3CC3)c21 (centres undefined) | 6.68%

SMILES | cytotoxicity at 10 µM
COCC(=O)N1CCC2(COCc3cnc(N4CCOCC4)nc32)C1 (centres undefined) | -65%
O=C(c1ccco1)N1CCO[C@@H]2CN(c3ccccc3)CC[C@@H]2C1 | -67.7%
COc1ccc2[nH]cc(-c3ccnc(NC4CCCC4)n3)c2c1 | -6.33%
c1cc(-c2c[nH]nc2C2CCCCC2)nc(N2CCCCCC2)n1 | 8.07%
O=c1[nH]c(NCc2cccc(OC(F)F)c2)nc2c1CCNC2 | 2.47%
OC1(CN2CCC(Oc3cccc(C(F)(F)F)c3)CC2)CCNC1 (centres undefined) | 1.05%
c1ccc(-c2cnn3cc(CN4CCC5(CCO5)CC4)cnc23)cc1 | 1.64%
CCc1cc(N2CCC(n3cc(C(=O)NC4CC4)nn3)CC2)ncn1 | 27.7%
CC1(c2ccccc2)CCCN(Cc2cncn2C2CCCC2)C1 (centres undefined) | 16.3%
Clc1ccccc1-c1cc(CNc2ncnc3c2CCNCC3)no1 | 24.6%
CCO[C@H]1C[C@@H](O)C12CCN(C(=O)CC(F)(F)F)CC2 | -6.36%
CC(C)CN1CCCC1c1ccc(C(=O)Nc2cccnc2)s1 (centres undefined) | -6.79%
Cc1cc(CN2CCCC2)cc(Oc2nc(C)cnc2C)c1 | -2.54%
C(=C\c1ccc(CN2CCCC2)cn1)/c1ccccc1 | 9.81%
O=C(NCc1nc(NC2CCCC2)c2cc(Cl)ccc2n1)c1ccoc1 | -2.99%
COc1ccccc1CCN1CCCC(CN(C)Cc2c[nH]c(C)n2)C1 (centres undefined) | 6.74%
N[C@@H]1c2ccccc2C2(CCN(c3ncccc3C(F)(F)F)CC2)[C@H]1O | 0.106%
COc1ccc(-c2noc(-c3ccc(N4CCC[C@H]4CO)nc3)n2)cc1 | 11.1%
CN(C)c1ccc(-c2cc(C(=O)O)cc(S(=O)(=O)NC3CC3)c2)cc1 | 16.5%
COc1ccccc1CCN[C@@H]1c2ccccc2C2(CCNCC2)[C@H]1O | 5.79%
O=C(NC1CC1)c1ccnc(N2CCOC(c3ccc(Cl)c(Cl)c3)C2)c1 (centres undefined) | 14%
O=C(O)c1cccnc1CN(Cc1ccsc1)C1CC1 | 3.7%

SMILES | cytotoxicity at 10 µM
CCc1[nH]c2c(CNc3nc(C)cc(NC)n3)cc(C)cc2c1C | -22.4%
CC(Nc1ncnc2c1CCNC2)c1ccc2c(c1)CCCC2 (centres undefined) | 42%
CNc1nc(C(=O)N2CCN(c3ccc(Cl)c(Cl)c3)CC2)cs1 | 13.9%
O=C1O[C@@H]2CN(c3ncccn3)C[C@@H]2N1CCCc1ccc(F)cc1 | -0.74%
CC(C)N1CC(NC(=O)c2ccc(Cl)s2)CC1=O (centres undefined) | -8.51%
Cc1cc(NC(=O)c2ccc(CN3CC[C@H](O)C3)cc2)ccc1F | 4.5%
CCOC(=O)N1CCN(c2nc(CCN)nc3sc(C)c(C)c23)CC1 | -43.4%
Clc1ccc2nc(N3CCC(NCCCC4CCOC4)CC3)sc2c1 (centres undefined) | 4.1%
O=C(c1ncoc1C1CC1)N1CCCN(CCCc2ccccc2)CC1 | -2.78%
Cc1cc(O)ccc1-c1cc(-c2cnn(C)c2C2CC2)c(C#N)c(N)n1 | 40.2%
Fc1ccccc1OC1CCN(CCn2cc3ccccc3n2)CC1 | 9.25%
CSc1nccc(N2CCC3(CCCN(CCc4ccccc4)C3)C2)n1 (centres undefined) | 16.2%
OCC1(CC2CCCCO2)CCN(c2cnc3ccccc3n2)CC1 (centres undefined) | 21.1%
COCCN(C)C[C@@H]1CN(C(=O)c2c(F)ccc(OC)c2F)C[C@@H]1CO | 0.45%
Oc1ccc(N2CCC(Cc3ccccc3)CC2)nn1 | 45.4%
CCC(Nc1nccc(C2CCCC2)n1)c1ccncc1 (centres undefined) | -63.8%
COc1cccc(-c2noc3c2CN(c2ncnc4c2CCC4)CC3)c1 | 51%
COc1cccc(-c2noc(C3CCN(Cc4cn(C)nc4C)C3)n2)c1 (centres undefined) | 11.4%
COc1ccc(-c2noc(CN3CC(n4cc(C)cn4)C3)n2)cc1 | -5.97%
O=C1NCCN1C1CCN(Cc2nc(-c3ccsc3)no2)CC1 | 44.8%
COc1ccc(OCCN2CCC(N3CCNC3=O)CC2)cc1 | 29.5%
Cc1cc(C(=O)N2CCc3nnc(N)cc3C2)c(C)n1-c1ccccc1 | 0.591%

SMILES | cytotoxicity at 10 µM
CN(Cc1ncc(C(C)(C)C)o1)CC1CCCN1c1cccnn1 (centres undefined) | -5.52%
c1ccc(OCCCN2CCN(c3ccc4nncn4n3)CC2)cc1 | -0.421%
CCOc1ncccc1NC(=O)N1CCN(c2cccc(C)c2C)CC1 | 81.2%
Cn1cc(NS(=O)(=O)c2ccc(OC(F)(F)F)cc2)ccc1=O | 33.4%
CC(C)c1n[nH]c(C(=O)Nc2ccnn2C(C)C)c1Br | 13.8%
NC1CCc2nc(-c3ccncc3)nc(Nc3cccc(F)c3)c2C1 (centres undefined) | 26.4%
Cc1noc(C)c1CN1CCn2cc(CNc3ccccn3)nc2C1 | -1.38%
Cc1noc(C)c1CN1C[C@@H]2CC(F)(F)C[C@@H]2C1 | -2.58%
CCN1C[C@H]2[C@@H](C1)N(c1ncc(F)cn1)CC[C@H]2OC | 3.5%
O=C(Nc1ccccc1)c1ccc2c(c1)C1(CCCCC1)CN2 | -31.5%
FC1(F)CCN(Cc2ccccn2)CC12CCN(c1cccnc1)C2 (centres undefined) | 25.5%
COc1cccc(CN(Cc2ccco2)Cc2[nH]cnc2C)c1 | 3.77%
Cc1noc(C)c1CN1CCc2ncnc(-c3ccncc3)c2CC1 | -87%
Cn1ncc2c1CCCC2NCc1cccc(C(F)(F)F)c1 (centres undefined) | -8.25%
CCN1C[C@@H]2[C@@H](OC)CCN(C(=O)c3cc(C)nn3CC)[C@@H]2C1 | -118%
CNC(=O)c1cc2c(nc1NCC(C)C)CCN(c1ncccn1)CC2 | -157%
CN1C(=O)C2(CCN(CC3CCC3)C2)c2ccccc21 (centres undefined) | -71.3%
c1cc(CO[C@H]2CC[C@H]3[C@H]2OCCN3Cc2nccs2)ccn1 | -109%
O=C([C@H]1C[C@@H]2CCN(c3cccc(F)c3)C[C@H]2O1)N1CCCC1 | 1.99%
O=C(CC1CC1)NC[C@]12COC[C@H]1CN(c1ncccn1)C2 | -142%
O=C(c1ccco1)N1CCO[C@@H]2CN(CC3CC3)CC[C@@H]2C1 | -67.9%
